Data published in ChEMBL document CHEMBL4616675, “Discovery of 6-Phenylhexanamide Derivatives as Potent Stereoselective Mitofusin Activators for the Treatment of Mitochondrial Diseases” (J Med Chem, 2020).
Values after ≈ are worked out from the molar mass of the structure shown.

Legend:
[1] = Half life in mouse liver microsomes at 1 uM by LC-MS/MS analysis; format: ADME, Microsome; conditions: for t1/2: microsomes, 1 µM; for half-life at 1 µM: liver microsomes
[2] = Half life in human liver microsomes at 1 uM by LC-MS/MS analysis; format: ADME, Microsome; conditions: for t1/2: microsomes, 1 µM; for half-life at 1 µM: liver microsomes
[3] = Half life in CD1 mouse plasma at 10 mg/kg, iv by LC-MS/MS analysis; format: ADME, organism-based; conditions: for t1/2: mouse, in vivo; for half-life: CD1, mouse, plasma
[4] = Kinetic solubility in pH 7.4 aqueous solution incubated for 24 hrs by UV spectroscopy; format: physicochemical; conditions: read-out: Kinetic_solubility
[5] = Stability in human plasma at 2 uM after 120 mins by LC-MS/MS analysis relative to control; format: ADME, cell-free; conditions: read-out: Stability
Summary of the method: (§1)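 Compounds at 2 µM in clarified freeze-thawed plasma, sampled at 0, 10, 30, 60 and 120 min. Supernatants after protein precipitation analysed by LC-MS/MS; the 120 min value is reported. Run in duplicate.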

[6] = Stability in mouse plasma at 2 uM after 120 mins by LC-MS/MS analysis relative to control; format: ADME, cell-free; conditions: read-out: Stability; summary of the method: as §1
[7] = Cmax in CD1 mouse plasma at 10 mg/kg, iv by LC-MS/MS analysis; format: ADME, organism-based; parameters: dose 10 mg/kg, route intravenous; conditions: in vivo
[8] = Drug level in CD1 mouse brain at 10 mg/kg, iv after 1 hr by LC-MS/MS analysis; format: ADME, organism-based; conditions: read-out: Drug uptake
Summary of the method: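 Male CD-1 mice, 7–9 weeks old, given a single 10 mg/kg tail-vein dose. Compound formulated at 2 mg/ml in 10% DMSO/90% (30% HP-β-CD). Plasma and brain sampled at intervals after dosing and analysed in duplicate by LC-MS/MS. Parameters derived by non-compartmental analysis. Values are means of at least 3 mice per condition; 15 mice per compound.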

[9] = Ratio of drug level in brain to plasma in CD1 mouse at 10 mg/kg, iv by LC-MS/MS analysis; format: ADME, organism-based
Summary of the method: (§2)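 Male CD-1 mice, 7–9 weeks, 15 per compound; single tail-vein dose of 10 mg/kg from a 2 mg/ml solution in 10% DMSO/90% (30% HP-β-CD). Plasma and brain sampled at increasing times, assayed in duplicate by LC-MS/MS. Parameters from non-compartmental analysis; mean of at least 3 mice per condition.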

[10] = Volume of distribution in CD1 mouse at 10 mg/kg, iv by LC-MS/MS analysis; format: ADME, organism-based; conditions: in vivo; summary of the method: as §2
[11] = AUC in CD1 mouse brain at 10 mg/kg, iv by LC-MS/MS analysis; format: ADME, organism-based; conditions: in vivo
[12] = Half life in CD1 mouse brain at 10 mg/kg, iv by LC-MS/MS analysis; format: ADME, organism-based
[13] = AUC in CD1 mouse plasma at 10 mg/kg, iv by LC-MS/MS analysis; format: ADME, organism-based; conditions: in vivo
[14] = Cmax in CD1 mouse brain at 10 mg/kg, iv by LC-MS/MS analysis; format: ADME, organism-based; parameters: dose 10 mg/kg, route intravenous

O=C(CCCCCc1ccncc1)NC1CCC(O)CC1 (configuration not stated) gave a t1/2 [1] of over 145 min and a t1/2 [2] of over 145 min.

O=C(CCCCCc1ccccn1)NC1CCC(O)CC1 (configuration not stated) showed a t1/2 [1] of over 145 min and a t1/2 [2] of over 145 min.

Work on CC1CCCCC1NC(=O)NCCCc1nnc(C2CC2)n1-c1ccccc1 (configuration not stated) yielded a t1/2 [3] of 12.6 min, a solubility kinetic at 24 h [4] of over 200 µM and a t1/2 [1] of 2 min. It also gave a remaining at 2 h, 2 µM [5] of 95%, a remaining at 2 h, 2 µM [6] of 100% and a t1/2 [2] of 6 min.

Work on O=C(CCCCCc1ccccc1)NC1CCC(F)(F)CC1 yielded a half-life at 1 µM [1] of 2.8 min and a half-life at 1 µM [2] of 10.2 min.

In the case of O=C(N[C@H]1CC[C@H](O)CC1)OCCCCc1ccccc1, the t1/2 [1] is reported as 48.9 min and the t1/2 [2] is reported as 131.3 min.

With O=C(NCCCCc1ccccc1)NC1CCC(O)CC1 (configuration not stated) the half-life [3] was 69 min, the Cmax [7] was 6100 ng/mL and the concentration at 1 h [8] was under 120 ng/g. For the same molecule, the BPR [9] was 0.171, the Vd [10] was 2 L/kg and the t1/2 [1] was over 145 min. The AUC [11] was 829 ng·h/g, the half-life [12] was 104 min and the t1/2 [2] was over 145 min. For the same molecule, the AUC [13] was 4860 ng·h/mL and the Cmax [14] was 1270 ng/g.

Molecule O=C(CCCCCc1cccnc1)NC1CCC(O)CC1 (configuration not stated) has a t1/2 [1] of 125.3 min and a t1/2 [2] of over 145 min.

With CC1CC(O)CCC1NC(=O)NCCCCc1ccccc1 (configuration not stated) the half-life [3] was 38.4 min, the Cmax [7] was 3647 ng/mL and the concentration at 1 h [8] was under 30 ng/g. The BPR [9] was 0.081, the Vd [10] was 2 L/kg and the t1/2 [1] was 24.2 min. It also gave an AUC [11] of 207 ng·h/g, a half-life [12] of 97.2 min and a t1/2 [2] of 40.1 min. It also gave an AUC [13] of 2564 ng·h/mL and a Cmax [14] of 366 ng/g.

O=C(NCCCCc1ccccc1)NC1CCNCC1 gave a t1/2 [1] of 137.5 min and a t1/2 [2] of over 145 min.

For CCn1c(CCCNC(=O)NC2CCOCC2)nnc1C1CC1, the t1/2 [3] was 22.8 min, the t1/2 [1] was over 145 min and the t1/2 [2] was over 145 min.

With O=C(CCCCOc1ccccc1)N[C@H]1CC[C@H](O)CC1 the t1/2 [1] was over 145 min and the t1/2 [2] was over 145 min.

For O=C(NCCCc1nnc(C2CC2)n1-c1ccc(F)cc1)NC1CCC(F)CC1 (configuration not stated), the t1/2 [1] was 17 min and the t1/2 [2] was 62 min.

Molecule NC1CCC(NC(=O)CCCCCc2ccccc2)CC1 (configuration not stated) has a t1/2 [1] of 111.9 min and a t1/2 [2] of 23.7 min.

Molecule O=C(CCCCCc1ccccc1)NC1CCOCC1 has a t1/2 [1] of 9.9 min and a t1/2 [2] of 53.6 min.

In the case of O=C(CCCOCc1ccccc1)N[C@H]1CC[C@H](O)CC1, the t1/2 [1] is reported as over 145 min and the t1/2 [2] is reported as over 145 min.

With CC1CCCCC1NC(=O)NCCc1nnc(-c2ccccc2)n1C (configuration not stated) the t1/2 [1] was 28 min and the t1/2 [2] was 8 min.

In the case of O=C(CCOCCc1ccccc1)N[C@H]1CC[C@H](O)CC1, the t1/2 [1] is reported as over 145 min and the t1/2 [2] is reported as over 145 min.

Work on CC1CCCCC1NC(=O)NCCCc1nnc(C2CC2)n1-c1ccc(F)cc1 (configuration not stated) yielded a t1/2 [1] of 1 min and a t1/2 [2] of 5 min.

With CC1CCC(NC(=O)CCCCCc2ccccc2)CC1 (configuration not stated) the t1/2 [1] was 1.4 min and the t1/2 [2] was 7 min.

For CC1CCCCC1NC(=O)NCCOc1nnc(C2CC2)n1-c1ccccc1 (configuration not stated), the solubility kinetic at 24 h [4] was 24 µM (≈ 9.2 µg/mL), the half-life at 1 µM [1] was 3 min and the remaining at 2 h, 2 µM [5] was 98%. For the same molecule, the remaining at 2 h, 2 µM [6] was 84% and the half-life at 1 µM [2] was 8 min.

Molecule O=C(CCCCCc1ccncn1)NC1CCC(O)CC1 (configuration not stated) has a t1/2 [1] of over 145 min and a t1/2 [2] of over 145 min.

In the case of CC1CCCCC1NC(=O)NCCCc1nnc(-c2ccccc2)n1C (configuration not stated), the t1/2 [1] is reported as 6 min and the t1/2 [2] is reported as 43 min.

For O=C(COCCCc1ccccc1)N[C@H]1CC[C@H](O)CC1, the t1/2 [1] was over 145 min and the t1/2 [2] was over 145 min.

O=C(NCCCc1nnc(C2CC2)n1-c1ccccc1)NC1CCOCC1 gave a t1/2 [3] of 11.4 min, a t1/2 [1] of 91 min and a t1/2 [2] of over 145 min.

CC1CCCCC1NC(=O)NCCCCc1ccccc1 (configuration not stated) showed a t1/2 [1] of 1.9 min and a t1/2 [2] of 13.3 min.

In the case of CC1CCCCC1NC(=O)NCCSc1nnc(C2CC2)n1-c1ccccc1 (configuration not stated), the solubility kinetic at 24 h [4] is reported as 67 µM (≈ 26.8 µg/mL), the t1/2 [1] is reported as 1 min and the remaining at 2 h, 2 µM [5] is reported as 95%. For the same molecule, the remaining at 2 h, 2 µM [6] was 94% and the t1/2 [2] was 3 min.
